Test results from ChEMBL document CHEMBL2040777, “N-Aryl-N'-(chroman-4-yl)ureas and thioureas display in vitro anticancer activity and selectivity on apoptosis-resistant glioblastoma cells: screening, synthesis of simplified derivatives, and structure-activity relationship analysis” (Eur J Med Chem, 2012).
Calls of active or inactive are those of the source. The calls are words filed in the database; no cut-off is given here.

How the values were obtained:
T98G [1] = experiment: Growth inhibition of human T98G cells after 72 hrs by MTT assay; type: functional, cell-based
Outline: (§1)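 Glioma lines were grown in RPMI with 10% heat-inactivated FCS, 4 mM glutamine, gentamicin and penicillin-streptomycin. Cells were plated for 24 h at 10,000–40,000 cells/mL, then exposed to compound for 72 h. MTT reduction to formazan was read at 570 nm (reference 630 nm). Six replicates were run.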

[2] = Growth inhibition of human U373 cells after 72 hrs by MTT assay; type: functional, cell-based, U-373MG ATCC; details: U373 MG; outline: as §1
[3] = Growth inhibition of human Hs683 cells after 72 hrs by MTT assay; type: functional, cell-based; details: Hs 683, 72 h; outline: as §1
[4] = Selectivity index, ratio of IC50 for mouse astrocytes to IC50 for human U373 cells; set-up: species or system U-373MG ATCC
Hs 683 = experiment: Selectivity index, ratio of IC50 for mouse astrocytes to IC50 for human Hs683 cells
T98G [5] = experiment: Selectivity index, ratio of IC50 for mouse astrocytes to IC50 for human T98G cells
B16-F10 = experiment: Growth inhibition of mouse B16F10 cells after 72 hrs by MTT assay; type: functional, cell-based; details: B16-F10, 72 h
U-373MG ATCC = experiment: Induction of apoptosis in human U373 cells assessed as increase in subG1 cell population at 3 to 10 uM after 24 hrs by flow cytometric analysis; type: functional, cell-based
[6] = Cell cycle arrest in human U373 cells assessed as accumulation at G0/G1 phase at 3 to 10 uM after 24 hrs by propidium iodide staining-based flow cytometric analysis; type: functional; details: U-373MG ATCC
[7] = Cell cycle arrest in human U373 cells assessed as accumulation at G0/G1 phase at 10 to 30 uM after 24 hrs by propidium iodide staining-based flow cytometric analysis; type: functional; details: U-373MG ATCC

| SMILES | IC50 (T98G [1]) | IC50 [2] | IC50 [3] | Ratio IC50 [4] | Ratio IC50 (Hs 683) | Ratio IC50 (T98G [5]) | IC50 (B16-F10) | Activity (U-373MG ATCC) | Activity [6] | Activity [7] |
| --- | --- | --- | --- | --- | --- | --- | --- | --- | --- | --- |
| CC1(C)CC(NC(=S)NCc2ccccc2)c2cc(F)ccc2O1 (configuration not stated) | 40 µM | 27 µM | 25 µM | – | – | – | – | – | – | – |
| CC1(C)CC(NC(=S)Nc2ccc(C#N)cc2)c2cc(Br)ccc2O1 (configuration not stated) | 24 µM | 22 µM | 15 µM | 2 | 2 | 2 | – | – | – | – |
| O=[N+]([O-])c1ccc(NC(=S)NC2CCOc3ccc(Cl)cc32)cc1 (configuration not stated) | 12 µM | 8 µM | 6 µM | – | – | – | – | – | – | – |
| CC1(C)CC(NC(=S)Nc2ccc([N+](=O)[O-])cc2)c2cc(F)ccc2O1 (configuration not stated) | 5 µM | 3 µM | 3 µM | 5 | 5 | 5 | 4 µM | inactive | Active | – |
| CC(C)NC(=O)NC1CC(C)(C)Oc2ccc(Cl)cc21 (configuration not stated) | > 100 µM | 62 µM | 85 µM | – | – | – | – | – | – | – |
| CC1(C)CC(NC(=S)NCc2ccccc2)c2cc(Br)ccc2O1 (configuration not stated) | 54 µM | 29 µM | 34 µM | – | – | – | – | – | – | – |
| COc1ccc(Cl)cc1CNC(=S)Nc1ccc([N+](=O)[O-])cc1 | 35 µM | 22 µM | 15 µM | – | – | – | – | – | – | – |
| CC1(C)CC(NC(=O)Nc2ccc(Cl)cc2)c2cc(F)ccc2O1 (configuration not stated) | 30 µM | 24 µM | 25 µM | – | – | – | – | – | – | – |
| CC1(C)CC(NC(=S)Nc2cccc(Cl)c2)c2cc(Br)ccc2O1 (configuration not stated) | 9 µM | 8 µM | 8 µM | <2 | <2 | <2 | 7 µM | – | – | – |
| CC1(C)CC(NC(=O)Nc2ccc(Cl)cc2)c2cc(Br)ccc2O1 (configuration not stated) | 27 µM | 25 µM | 24 µM | 5 | 5 | 5 | 9 µM | – | – | – |
| CC1(C)CC(NC(=O)NCc2ccccc2)c2cc(Cl)ccc2O1 (configuration not stated) | 15 µM | 66 µM | 47 µM | – | – | – | – | – | – | – |
| CC1(C)CC(NC(=S)Nc2cccc(C#N)c2)c2cc(Cl)ccc2O1 (configuration not stated) | 10 µM | 7 µM | 6 µM | <5 | <5 | <5 | 6 µM | – | – | – |
| O=[N+]([O-])c1cccc(NC(=S)NCc2cccc(Cl)c2)c1 | 61 µM | 32 µM | 41 µM | – | – | – | – | – | – | – |
| CC1(C)CC(NC(=S)Nc2ccc([N+](=O)[O-])cc2)c2cc(Br)ccc2O1 (configuration not stated) | 5 µM | 9 µM | 3 µM | <2 | <2 | <2 | 3 µM | – | – | – |
| CC1(C)CC(NC(=S)Nc2ccc(C#N)cc2)c2cc(F)ccc2O1 (configuration not stated) | 19 µM | 11 µM | 14 µM | 3 | 3 | 3 | 5 µM | – | – | – |
| CCNC(=O)NC1CC(C)(C)Oc2ccc(Cl)cc21 (configuration not stated) | – | > 100 µM | – | – | – | – | – | – | – | – |
| CC1(C)CC(NC(=S)Nc2ccc(Cl)cc2)c2cc(Br)ccc2O1 (configuration not stated) | 22 µM | 7 µM | 9 µM | 2 | 2 | 2 | 7 µM | inactive | Active | – |
| O=[N+]([O-])c1cccc(NC(=S)NC2CCOc3ccc(Cl)cc32)c1 (configuration not stated) | 10 µM | 8 µM | 7 µM | – | – | – | – | – | – | – |
| Cn1nnc2c(C(N)=O)ncn2c1=O [TEMOZOLOMIDE] | 879 µM | 220 µM | 956 µM | – | – | – | 258 µM | – | – | – |
| CC1(C)CC(NC(=O)Nc2ccccc2Cl)c2cc(F)ccc2O1 (configuration not stated) | 27 µM | 40 µM | 29 µM | – | – | – | – | – | – | – |
| CC1(C)CC(NC(=S)Nc2ccc(C#N)cc2)c2cc(Cl)ccc2O1 (configuration not stated) | 10 µM | 10 µM | 6 µM | 3 | 3 | 3 | 7 µM | – | – | – |
| COc1ccccc1NC(=S)NC1CC(C)(C)Oc2ccc(Br)cc21 (configuration not stated) | 42 µM | 22 µM | 40 µM | – | – | – | – | – | – | – |
| COc1ccc(Cl)cc1C(=O)NCCc1ccc(S(=O)(=O)NC(=O)NC2CCCCC2)cc1 [GLYBURIDE] | – | > 100 µM | – | – | – | – | – | – | – | inactive |
| COc1cccc(NC(=S)NC2CC(C)(C)Oc3ccc(Br)cc32)c1 (configuration not stated) | 87 µM | 66 µM | 81 µM | – | – | – | – | – | – | – |
| CC(C)NC(=S)NC1CC(C)(C)Oc2ccc(Cl)cc21 (configuration not stated) | 91 µM | 57 µM | 34 µM | – | – | – | – | – | – | – |
